What all share (format): cell-based
One data set has as its system L6. In words: Toxicity in rat L6 cells expressing myc-tagged rat GLUT4 assessed as inhibition of glucose uptake at 10 uM incubated for 16 hrs by scintillation counting based 2-[3H]DG uptake assay. The note with it: l6, 16 h. The method, boiled down:
(§1)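 Differentiated L6-GLUT4myc myotubes (2% FBS, 6–7 days after seeding) exposed to compound for 16 h; insulin 100 nM as positive control. Uptake measured 5 min at room temperature in HEPES-buffered saline with 10 µM 2-DG (0.5 µCi/ml 2-[3H]DG), then lysis and scintillation counting. Cytochalasin B (25 µM) background subtracted. Duplicates normalized to total protein; percent stimulation versus control cells.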

Data set [1] addresses T1, Solute carrier family 2, facilitated glucose transporter member 4 (Rattus norvegicus) (UniProt P19357).
T1 sequence (whole entry): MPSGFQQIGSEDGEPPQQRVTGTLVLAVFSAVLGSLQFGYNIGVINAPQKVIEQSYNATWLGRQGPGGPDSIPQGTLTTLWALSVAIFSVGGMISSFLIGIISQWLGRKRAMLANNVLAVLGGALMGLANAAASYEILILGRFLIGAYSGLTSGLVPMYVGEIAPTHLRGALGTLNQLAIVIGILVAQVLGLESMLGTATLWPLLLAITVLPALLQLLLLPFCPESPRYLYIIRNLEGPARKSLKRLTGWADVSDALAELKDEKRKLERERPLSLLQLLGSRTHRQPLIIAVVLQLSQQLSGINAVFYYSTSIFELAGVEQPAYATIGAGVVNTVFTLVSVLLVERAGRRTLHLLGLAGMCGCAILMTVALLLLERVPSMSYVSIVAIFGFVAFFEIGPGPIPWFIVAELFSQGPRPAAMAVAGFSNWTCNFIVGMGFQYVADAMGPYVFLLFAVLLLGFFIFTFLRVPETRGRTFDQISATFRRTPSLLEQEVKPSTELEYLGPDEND
In words: Stimulation of rat GLUT4-mediated glucose uptake in rat L6 cells expressing myc-tagged GLUT4 at 10 uM incubated for 16 hrs by scintillation counting based 2-[3H]DG uptake assay. The method, boiled down:
as §1

The target in data set [2] is T1, Solute carrier family 2, facilitated glucose transporter member 4 (Rattus norvegicus). In words: Induction of rat GLUT4 translocation in rat L6 cells expressing myc-tagged GLUT4 incubated for 3 hrs by antibody-coupled colourimetric assay. The method, boiled down:
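L6-GLUT4myc myotubes, non-permeabilized, treated 3 h with vehicle (DMSO), insulin 100 nM or compound at 5, 10, 25 µM. Fixed in 3% paraformaldehyde 30 min, glycine-quenched, milk-blocked, then anti-myc 1.0 µg/ml 1 h. HRP secondary with o-phenylenediamine read-out at OD 492 nm. Triplicates, three independent experiments; expressed as fold over unstimulated cells.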

The target is the same in data set [3]. In words: Stimulation of rat GLUT4-mediated glucose uptake in rat L6 cells expressing myc-tagged GLUT4 at 10 uM incubated for 16 hrs in presence of 1 uM PI3K inhibitor wortmannin by scintillation counting based 2-[3H]DG uptake assay. In outline: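 Differentiated L6-GLUT4myc myotubes treated with compound at 10 µM, with wortmannin (1 µM) present for the final hour. Uptake then measured 5 min at room temperature in HEPES-buffered saline with 10 µM 2-DG (0.5 µCi/ml 2-[3H]DG), followed by lysis and scintillation counting. Cytochalasin B (25 µM) nonspecific uptake subtracted; duplicates normalized to protein, expressed versus control.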

Data set [4] has the same target. In words: Stimulation of rat GLUT4-mediated glucose uptake in rat L6 cells expressing myc-tagged GLUT4 incubated for 16 hrs by scintillation counting based 2-[3H]DG uptake assay. In outline: as §1

Active and inactive are the calls of the source. The calls are words filed in the database; no cut-off is given here.

With `COc1ccc(C(c2oc(CO)cc(=O)c2O)c2c[nH]c3ccccc23)cc1` (stereo not given), in the data set on L6, the Activity result is given as “Toxic”. Also, the result in data set [1] was inactive.
Take `O=c1cc(CO)oc(C(c2ccc(Br)cc2)c2c[nH]c3ccccc23)c1O` (stereo not given): the Activity entry with L6 was “Toxic”. Besides, in data set [1], the result was inactive.
`Cc1ccc(C(c2ccccc2)c2oc(CO)cc(=O)c2O)s1` (stereo not given): the Activity entry in data set [2] is “Dose-dependent effect”. The result in data set [3] was inactive. The molecule further gave a fold change (FC) in data set [1] of 1.21.
With `O=c1cc(CO)oc(C(c2ccccc2)c2ccc[nH]2)c1O` (stereo not given), the result in data set [1] was inactive.
The same measure, in the same setting: under `CCCCC(c1oc(CO)cc(=O)c1O)c1c[nH]c2ccccc12` (stereo not given) stands “inactive”; under `O=c1cc(CO)oc(C(c2ccccc2)c2csc3ccccc23)c1O` (stereo not given), “inactive”.
Same read-out and setting: under `CCCCCCCCC(c1oc(CO)cc(=O)c1O)c1c[nH]c2ccccc12` (stereo not given) stands “inactive”.
`O=c1cc(CO)oc(C(Sc2ccccc2)c2ccccc2)c1O` (stereo not given): the Activity entry in data set [4] and in data set [2] was “Dose-dependent effect” in each case. Moreover, the result in data set [3] was inactive. Also, the fold change (FC) in data set [1] is 1.33.
Turning to `O=c1cc(CO)oc(C(c2ccccc2)c2ccc(O)cc2)c1O` (stereo not given), the Activity entry in data set [2] was “Dose-dependent effect”. Also, the result in data set [3] was inactive. Also, the fold change (FC) in data set [1] worked out at 1.34.
As for `CCCCCn1cc(C(c2ccccc2)c2oc(CO)cc(=O)c2O)c2ccccc21` (stereo not given), in the data set with L6, the Activity entry was “Toxic”. Also, the result in data set [1] was inactive.
In the case of `O=c1cc(CO)oc(C(c2ccccc2)c2cn(Cc3ccccc3)c3ccccc23)c1O` (stereo not given), the Activity entry in the data set with L6 was “Toxic”. In addition, the result in data set [1] was inactive.
Taken in the same sequence, the figures for `O=c1cc(CO)oc(C(c2ccc(F)cc2)c2c[nH]c3ccccc23)c1O` (stereo not given) were “Toxic” and “inactive”.
On to `COc1ccc(OC)c(C(c2oc(CO)cc(=O)c2O)c2c[nH]c3ccccc23)c1` (stereo not given), for which the Activity entry in data set [4] and in data set [2] was “Dose-dependent effect” each time. Moreover, in data set [3], the result was inactive. In data set [1], the fold change (FC) came out at 1.21.
In the case of `O=c1cc(CO)oc(C(c2ccc(Cl)cc2)c2c[nH]c3ccccc23)c1O` (stereo not given), in the data set on L6, the Activity entry is “Toxic”. For the same molecule, the outcome in data set [1] was inactive.
For `O=c1cc(CO)oc(C(c2ccccc2)c2c(-c3ccccc3)[nH]c3ccccc23)c1O` (stereo not given) the same measures were “Toxic” and “inactive”.
Consider `COc1cccc(C(c2oc(CO)cc(=O)c2O)c2c[nH]c3ccccc23)c1OC` (stereo not given), for which the Activity entry in data set [4] and in data set [2] was “Dose-dependent effect” in each case. In addition, in data set [3], the result was inactive. Further, the fold change (FC) in data set [1] came to 1.25.
For `COc1ccc2[nH]cc(C(c3ccccc3)c3oc(CO)cc(=O)c3O)c2c1` (stereo not given), the Activity result in data set [4] and in data set [2] was “Dose-dependent effect” in each case. The result in data set [3] was inactive. For the same molecule, in data set [1], the fold change (FC) was determined as 1.25.
Regarding `COc1ccc(SC(c2ccccc2)c2oc(CO)cc(=O)c2O)cc1` (stereo not given), the Activity entry in data set [4] and in data set [2] was “Dose-dependent effect” in each case. Moreover, in data set [3], the result was inactive. Moreover, in data set [1], the fold change (FC) was determined as 1.38.
On to `O=c1cc(CO)oc(C(c2ccccc2)c2c[nH]c3ccccc23)c1O` (stereo not given), for which, in the data set on L6, the Activity entry is recorded as “Toxic”. The outcome in data set [1] was inactive.
For the molecule `O=c1cc(CO)oc(C(c2ccc3ccccc3c2)c2c[nH]c3ccccc23)c1O` (stereo not given), the Activity result in the data set with L6 is “Toxic”. The outcome in data set [1] was inactive.
`Cn1cc(C(c2ccccc2)c2oc(CO)cc(=O)c2O)c2ccccc21` (stereo not given): the result in data set [1] was inactive.
The same measure, in the same setting: under `N#Cc1ccc2[nH]cc(C(c3ccccc3)c3oc(CO)cc(=O)c3O)c2c1` (stereo not given) stands “inactive”.

The record behind these values is ChEMBL document CHEMBL3351811, “Synthesis of heteroaryl/aryl kojic acid conjugates as stimulators of glucose uptake by GLUT4 translocation” (Eur J Med Chem, 2014).
